Source: PubChem BioAssay
PABP1 MLLE inh: blocks PAM2 peptide binding to the PABP1 MLLE domain. P11940. GST-MLLE / FITC-PAM2 fluorescence polarization. inhibition, % at 20 µM. actives 0.36% (n = 360,000). AID 588489; in the data active = inhibition above about 35%, passing the limit was not always enough
Target sequence (P11940 whole entry, looked up, the tested form may be a part): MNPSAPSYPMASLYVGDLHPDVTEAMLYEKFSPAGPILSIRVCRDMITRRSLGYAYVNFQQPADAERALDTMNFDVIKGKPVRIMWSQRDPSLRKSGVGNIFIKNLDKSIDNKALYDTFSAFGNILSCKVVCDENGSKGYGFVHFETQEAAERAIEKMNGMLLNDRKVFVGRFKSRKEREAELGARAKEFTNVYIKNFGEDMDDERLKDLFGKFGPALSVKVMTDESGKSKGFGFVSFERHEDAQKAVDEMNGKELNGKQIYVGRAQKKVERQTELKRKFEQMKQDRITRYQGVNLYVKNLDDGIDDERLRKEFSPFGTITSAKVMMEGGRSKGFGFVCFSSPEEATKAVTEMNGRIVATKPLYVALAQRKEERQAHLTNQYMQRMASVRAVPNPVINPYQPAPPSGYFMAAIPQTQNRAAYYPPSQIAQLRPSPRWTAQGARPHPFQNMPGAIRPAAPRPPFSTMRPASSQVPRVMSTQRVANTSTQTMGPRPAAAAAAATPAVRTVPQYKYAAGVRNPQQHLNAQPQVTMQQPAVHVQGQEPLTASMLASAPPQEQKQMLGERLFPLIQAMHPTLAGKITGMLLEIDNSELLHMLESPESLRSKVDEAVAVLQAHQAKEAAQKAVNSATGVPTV
PABP FP inh: blocks human PABP binding to poly(A) RNA | P11940 | fluorescence polarization | calls only at 35 µM | actives 1% (n = 290,000) | AID 2014;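 also: calls also rest on retests at 20 µM and on dose response follow-up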
SUMO HTRF inh: SUMOylation inhibition | inhibition, % at 35 µM | P63279 | actives 0.36% (n = 290,000) | HTRF SUMOylation assay, SAE1/SAE2 + UBC9, in vitro | AID 2006; in the data active = inhibition above about 50%, passing the limit was not always enough; inconclusive = no clear call, values can overlap the other calls
HCV core dimer: blocks dimerization of HCV core protein; TR-FRET GST/Flag-core106 dimerization, 1536-well; inhibition, % at 5 µM; actives 0.33% (n = 300,000); AID 1899;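 active = inhibition above the mean of all tested compounds plus 3 SD, set per screening campaign, cut at about 45% in these data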
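assay system = GST-tagged and Flag-tagged HCV core protein residues 1-106 | controls = unlabelled core106 and no-GST-core106 wells | incubation = compound-protein-antibody incubation 4 h at 22.5 °C | probe or stimulus = Eu donor and XL665 acceptor anti-tag antibodies | read-out = % inhibition based on acceptor/donor emission ratio | signal = TR-FRET 671 and 617 nm emission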
eIF4E 4G PPI: eIF4E/eIF4G interaction inhibition in translation initiation; TR-FRET eIF4E-eIF4GI(517-606) binding, 2 h; AID 782; P63073+Q04637; actives 0.37% (n = 220,000); inhibition, % at 21.7 µM;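 active = inhibition above about 30%, limit read from the data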
eIF4H FP inh: inhibitors of RNA binding by human eIF4H. inhibition, % at 35 µM. actives 0.94% (n = 290,000). eIF4H fluorescence polarization binding assay. Q15056;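 also: calls also rest on retests at 20 µM and on dose response follow-up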
Each line names hits and unclear results; the compound was inactive in the other large screens; [ ] = remark or other dose. This is a sample that favours compounds with a hit; in the whole collection about 1.8% have one here. Unless noted, no rule for the calls is given here.

COc1ccc(-c2cc(C(=O)OCC(=O)c3c(N)n(C)c(=O)n(C)c3=O)c3ccccc3n2)cc1	none
COc1ccc(Br)cc1/C=c1\sc2nc(-c3ccco3)nn2c1=O	PABP FP inh active, SUMO HTRF inh 52, HCV core dimer 57, eIF4H FP inh 94 (no result: eIF4E 4G PPI)
Cc1oc(-c2ccc(Cl)cc2)cc1-c1nn2c(-c3ccoc3C)nnc2s1	PABP FP inh active, SUMO HTRF inh 60, HCV core dimer 84, eIF4H FP inh 85
CCCOc1ccc(-c2c(C(=O)N/N=C(\C)c3ccncc3)nnn2-c2nonc2N)cc1	none (no result: eIF4E 4G PPI)
COc1cc(CN2CCN(C(=O)CC(C)C)CC2)cc(OC)c1OC	none
Cc1cc(C)cc(-n2c(SCC(=O)Nc3cccc(S(=O)(=O)NC4=NCCCCC4)c3)nc3ccccc3c2=O)c1	PABP FP inh active, eIF4H FP inh active
Cc1ccc([N+](=O)[O-])cc1NC(=O)Cc1ccc(F)cc1	none
COc1ccc(-c2cc(N3CCCC3)n3ncnc3n2)cc1	none
CCOc1cc(N2CCOCC2)c(OCC)cc1NC(=O)CN1CCCC(C)C1 (stereo not drawn)	PABP FP inh active, eIF4H FP inh inconclusive
CC(C(=O)O)N1C(=O)/C(=C/C=C/c2ccco2)SC1=S (stereo not drawn)	PABP FP inh active, SUMO HTRF inh 84, HCV core dimer 75, eIF4H FP inh 89 (no result: eIF4E 4G PPI)
C/C(=N\OCC(=O)OCC(=O)NC(=O)c1ccc(OC(F)F)cc1)c1ccc2c(c1)OCO2	none (no result: PABP FP inh, SUMO HTRF inh, eIF4E 4G PPI, eIF4H FP inh)
O=C(CCNS(=O)(=O)c1ccc(OC(F)(F)F)cc1)Nc1cccc(S(=O)(=O)N2CCCC2)c1	none (no result: PABP FP inh, SUMO HTRF inh, HCV core dimer, eIF4E 4G PPI, eIF4H FP inh)
O=C(/C=C/c1ccco1)Nc1ccccc1C(=O)Nc1cccc(C(=O)O)c1	PABP FP inh active, eIF4H FP inh inconclusive
CC1(O)C(=O)C=C2C=C(c3ccc(C#N)cc3)OC=C2C1=O (stereo not drawn)	HCV core dimer 55 (no result: PABP1 MLLE inh, PABP FP inh, SUMO HTRF inh, eIF4E 4G PPI, eIF4H FP inh)
Cc1ccc(C)c(NC(=S)NNC(=O)c2csc(C(C)C)c2)c1	PABP1 MLLE inh 39, PABP FP inh active, eIF4H FP inh 13
O=C(O)c1ccc(-c2cccc([N+](=O)[O-])c2)o1	none
Cc1nonc1NC(=O)CSc1nc2ccccc2o1	PABP FP inh active, eIF4H FP inh 83 (no result: eIF4E 4G PPI)
CC(OC(=O)c1ccc2c(=O)n3c(nc2c1)CCC3)C(N)=O (stereo not drawn)	PABP FP inh active, eIF4H FP inh 4.5
Cc1ccc(-c2nc3ncccn3c2Nc2ccc3c(c2)OCCO3)o1	none
CCOc1ccc2[nH]c(=O)c(CN(Cc3ccco3)Cc3nnnn3Cc3ccccc3)cc2c1	none
COc1ccc(C2=CC3=CC(=O)C(C)(O)C(=O)C3=CO2)cc1 (stereo not drawn)	none (no result: PABP1 MLLE inh, PABP FP inh, SUMO HTRF inh, eIF4E 4G PPI, eIF4H FP inh)
C[C@H]1CN([C@@H](C)CO)S(=O)(=O)c2ccc(C#CC3(O)CCCC3)cc2O[C@@H]1CN(C)C(=O)Cc1cccnc1	none (no result: PABP FP inh, SUMO HTRF inh, HCV core dimer, eIF4E 4G PPI, eIF4H FP inh)
COc1ccc(C(=O)NNC(=S)NC(=O)c2cccs2)cc1	none (no result: eIF4E 4G PPI)
CC(C)Cn1cnc2c(Sc3c([N+](=O)[O-])ncn3C)nc(N)nc21	none (no result: PABP FP inh, SUMO HTRF inh, HCV core dimer, eIF4E 4G PPI, eIF4H FP inh)
COCCn1c(SCc2nc3sc(C(=O)OC)c(C)c3c(=O)[nH]2)nc2ccccc21	none
Cc1nn(CC(=O)N/N=C/c2ccc3c(c2)OCO3)c(C)c1Br	SUMO HTRF inh 50
Cc1cc(OCC(=O)NNC(=S)NCC2CCCO2)cc(C)c1Cl (stereo not drawn)	none (no result: eIF4E 4G PPI)
Cc1nonc1OCCNCc1c(C(=O)N(C)C)nc2ccc(Cl)cn12	PABP FP inh active, eIF4H FP inh 87
CC(OC(=O)c1ccc2c(=O)n3c(nc2c1)CCC3)C(=O)Nc1ccc(C(N)=O)cc1 (stereo not drawn)	none (no result: PABP FP inh, SUMO HTRF inh, HCV core dimer, eIF4E 4G PPI, eIF4H FP inh)
COc1ccccc1NC(=O)CCN1CC(C)OC(C)C1 (stereo not drawn)	PABP FP inh active
CC(C(=O)N(C)C1CCS(=O)(=O)C1)N1C(=O)/C(=C/c2ccc(F)cc2)SC1=S (stereo not drawn)	none (no result: eIF4E 4G PPI)
Cc1ccc(/C=c2\sc3nc(-c4ccco4)nn3c2=O)o1	PABP FP inh active, HCV core dimer 62, eIF4H FP inh 90
COc1ccc(COC(=O)CNC(=O)C2CCCCC2)cc1F	none (no result: PABP FP inh, SUMO HTRF inh, HCV core dimer, eIF4E 4G PPI, eIF4H FP inh)
Cn1c(=O)c2c(nc(N3CCN(c4ccc([N+](=O)[O-])cc4)CC3)n2C)n(C)c1=O	none
Cc1onc(-c2ccccc2)c1C(=O)N/N=C/c1ccc([N+](=O)[O-])s1	PABP FP inh active, eIF4H FP inh 58.0
O=C(O)O	eIF4H FP inh 0.6 (no result: PABP1 MLLE inh, HCV core dimer)
Cc1cc(OCC(=O)N(Cc2cccs2)C2CCS(=O)(=O)C2)ccc1Cl (stereo not drawn)	none (no result: eIF4E 4G PPI)
COc1ccccc1C(=O)N/C(=C/c1ccco1)C(=O)Nc1cccc(C(=O)O)c1	PABP FP inh active, eIF4H FP inh 67 (no result: eIF4E 4G PPI)
CCN(CC(=O)Nc1c(C(=O)OC)[nH]c2ccccc12)c1ccc2c(c1)OCO2	none
Cc1ccc(N(CC(=O)NC2CCCCC2)C(=O)CCCC(=O)Nc2ccccn2)cc1	PABP FP inh active, eIF4H FP inh 79 (no result: eIF4E 4G PPI)
CC[N+]1(C)CC2CCC(C)(C1)C2(C)C (stereo not drawn)	none (no result: HCV core dimer)
Cc1ccc(NC(=O)c2cc(S(=O)(=O)N3CCCCC3)c[nH]2)cc1Cl	none (no result: PABP FP inh, SUMO HTRF inh, HCV core dimer, eIF4E 4G PPI, eIF4H FP inh)
CCOC(=O)C1Nc2c(F)cc(C)cc2C2C=CCC12 (stereo not drawn)	none (no result: PABP1 MLLE inh, PABP FP inh, SUMO HTRF inh, eIF4E 4G PPI, eIF4H FP inh)
O=C(NCc1nnnn1-c1ccc(F)cc1)c1ccc2c(c1)OCO2	none (no result: PABP FP inh, SUMO HTRF inh, HCV core dimer, eIF4E 4G PPI, eIF4H FP inh)
O=C(CSc1ccc(Br)cc1)NCC(c1ccco1)N1CCCCC1 (stereo not drawn)	none (no result: PABP FP inh, SUMO HTRF inh, eIF4E 4G PPI, eIF4H FP inh)
O=C1CC(/C=C/c2ccccn2)=Nc2ccccc2N1	none
Cc1ccccc1/C=C\c1nc2ccccc2c(=O)n1Cc1ccccc1	none
O=C(N/N=C\C=C\c1ccco1)c1cc(-c2ccc3ccccc3c2)n[nH]1	SUMO HTRF inh 51
CCOC(=O)Cn1c(=O)oc2cc(S(=O)(=O)NCc3cccs3)ccc21	eIF4E 4G PPI 54[fluorescence artefact?]
CC1CC(NC(=O)c2cnc3n(c2=O)CCS3)CC(C)(C)C1 (stereo not drawn)	none
Cc1cc(-c2csc(NC(=O)c3ccc(=O)[nH]c3)n2)c(C)n1Cc1ccco1	PABP FP inh inconclusive, SUMO HTRF inh 93, HCV core dimer 49, eIF4E 4G PPI 46, eIF4H FP inh inconclusive
O=C(O)C1Nc2c(C(=O)N3CCOCC3)cccc2C2C=CCC12 (stereo not drawn)	PABP FP inh active, eIF4H FP inh 98.6
O=C(CN1CCOCC1)NN=C(c1ccccc1)c1ccccc1	none
CC(C(=O)Nc1nncs1)N1C(=O)C2C3C=CC(C3)C2C1=O (stereo not drawn)	PABP FP inh active, eIF4H FP inh inconclusive
COCCn1nnnc1CN(Cc1cc2cc(OC)c(OC)cc2[nH]c1=O)C1CCCC1	PABP FP inh active, eIF4H FP inh 51
Cc1ccc(-c2nc3ncccn3c2NC2CCCCC2)o1	PABP FP inh active, eIF4H FP inh 54
O=c1[nH]c(CN2CCc3ccccc3C2)nc2ccccc12	PABP1 MLLE inh 41
COc1cc(NC(=O)C[n+]2ccc(C(=O)c3ccccc3)cc2)cc(OC)c1	none (no result: PABP FP inh, SUMO HTRF inh, HCV core dimer, eIF4E 4G PPI, eIF4H FP inh)
COc1ccc(NC(=O)CNS(=O)(=O)c2ccc(Cl)cc2)cc1	none
CC(=C\c1ccccc1)/C=C1/SC(=S)N(C(C(=O)O)C(C)C)C1=O (stereo not drawn)	none (no result: HCV core dimer)
COc1cccc(/C=C2/CN(C)CC3=C2OC(N)=C(C#N)C3c2cccc(OC)c2)c1 (stereo not drawn)	PABP FP inh active, eIF4H FP inh 75
O=C1N/C(=N/N=C/c2ccccc2O)SC1Cc1ccc(F)cc1 (stereo not drawn)	SUMO HTRF inh 61.4
